Screens as filed in PubChem.
Only some compounds are listed: those with a hit (about 2.4% of all), similar ones and a draw of the others.
bCat nuc transl – beta-catenin nuclear translocation modulation | HeLa beta-catenin nuclear translocation, immunofluorescence imaging | nuclear translocation activity, % at 5 µM | 190,000 compounds, 0.3% hits | AID 1665;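 active means nuclear translocation activity above 50% at 5 µM, with a well cell count of 50 or more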;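 further: per-cell ratio of nuclear to cytoplasmic median beta-catenin stain intensity; plate controls were DMSO negative control for no effect and GSK-3 inhibitor IX positive control for full effect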
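Technique: fluorescence imaging of beta-catenin antibody stain plus DAPI / Material: human HeLa cell line / Incubation: compound treatment 24 h, 37°C, 5% CO2 / Read-out basis: % activation of per-cell nuclear versus cytoplasmic median beta-catenin signal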
EP2 modulator – EP2 receptor (human) modulation | 260,000 compounds, 0.83% hits | induction, % at 25 µM | AID 940 | P43116 | EP2-expressing cells, cAMP HTRF FRET, PGE2 co-stimulation;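 active means compounds whose cAMP rise, as percent of the full-agonist control response, exceeds 60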;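 further: rat C6 glioma line stably carrying human EP2 under a CMV promoter; the protocol text gives 20 µM as final concentration; 100% = response of wells given 1 µM PGE2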
Target sequence (P43116 whole entry, looked up): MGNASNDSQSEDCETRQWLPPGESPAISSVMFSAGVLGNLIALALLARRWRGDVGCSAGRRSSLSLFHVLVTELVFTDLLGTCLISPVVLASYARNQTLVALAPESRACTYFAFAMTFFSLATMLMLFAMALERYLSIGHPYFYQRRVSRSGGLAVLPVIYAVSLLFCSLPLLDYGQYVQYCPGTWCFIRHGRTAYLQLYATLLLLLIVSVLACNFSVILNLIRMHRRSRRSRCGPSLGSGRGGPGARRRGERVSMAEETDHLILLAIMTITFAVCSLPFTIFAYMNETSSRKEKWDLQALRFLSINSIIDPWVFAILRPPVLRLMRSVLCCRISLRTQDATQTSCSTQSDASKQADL
PGE2 EP2 inh – blocks the human prostaglandin E2 receptor EP2 | inhibition, % at 25 µM | AID 1422 | C6 glioma cells expressing human EP2, cAMP TR-FRET; cells stimulated with saturating PGE2 | 260,000 compounds, 0.52% hits | P43116;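 active means percent inhibition above 40 after rounding to a whole number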;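 further: rat C6 glioma host cells with rolipram phosphodiesterase inhibitor present; the protocol text gives 20 µM as final concentration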
MT stabilizer – stabilizes microtubules in HeLa cells. HeLa tubulin immunostaining HCS, 24 h; share of cells brighter than vehicle mean+2SD. % tubulin-high responders, % at 10 µM. 200,000 compounds, 0.83% hits. AID 2205;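 active means plate Z-score above 3 for both tubulin-high and condensed-nucleus cell shares, with cell loss under 80%, at 10 µM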;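 further: anti alpha tubulin signal scored within the nucleus-defined area of each cell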
Tb hexokinase – T. brucei hexokinase 1 inhibition. recombinant TbHK1, G6PDH-coupled NADH A340. inhibition, % at 10 µM. 220,000 compounds, 0.11% hits;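 active means inhibition of 50% or more in the single-dose primary screen; inactive means inhibition below 50%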
HMGR II inh – blocks class II HMG-CoA reductase of Enterococcus faecalis; purified E. faecalis HMGR, NADPH absorbance 340 nm kinetic; inhibition, % at 10 µM; 190,000 compounds, 0.41% hits; AID 1066;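 active means inhibition above a set limit, the median over all tested compounds plus 3 SD, cut at about 9.5% in these data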;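 further: enzyme runs in reverse so mevalonate oxidation gives rising NADPH absorbance; 0% = complete reaction with DMSO and 100% = background rate lacking mevalonate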
* hit, by the source's call; nt = no result shown; ! = a repeat was not active.

SMILES	bCat nuc transl	EP2 modulator	PGE2 EP2 inh	MT stabilizer	Tb hexokinase	HMGR II inh
O=C(NC(=S)Nc1ccc(Cl)cn1)C(c1ccccc1)c1ccccc1	1	5	8	36*	4	-9
CCOc1cc(C2Nc3c(ccc4ccccc34)C3=C2C(=O)CCC3)ccc1O (stereo not given)	nt	-66	13	nt	nt	nt
O=C(Cn1nc(-c2ccncc2)nc1SCC(=O)NC1CCCC1)Nc1cccc2ccccc12	nt	-35	7	nt	nt	nt
COc1cc(C(=O)Nc2oc(-c3ccccc3)cc2C#N)cc(OC)c1OC	nt	-39	16	nt	nt	nt
CCn1c2ccccc2c2cc(/C=N/NC(=O)c3ccncc3)ccc21	20	-83	6	13*	-18	-5
CCCCC(=O)Nc1cccc(NC(=O)c2ccc(Br)o2)c1	-5	-14	9	1	4	2
O=C(/C=C/c1ccccc1)NCCc1c[nH]c2ccccc12	nt	-134	74*	nt	nt	nt
Cc1cc(C(=O)Nc2sc3c(c2C#N)CCCC3)no1	-1	12	3	18*	-15	2
Cc1c(Cc2ccccc2)sc(/N=C/c2ccc3ccccc3c2)c1C(N)=O	101*	-4	1	19*	-6	0
Nc1[nH]nc2nc3ccccc3cc12	2	-16	4	7	-3	10*
Cc1noc(C)c1CSc1nc2sc(C)c(C)c2c(=O)n1-c1ccccc1	nt	29	21	2	-2	0
CC(C)NCC(O)c1ccc(O)c(O)c1 (stereo not given)	nt	76*	12	nt	nt	nt
COc1cccc(C(=O)CSc2nnc3c4c(C)c(C)sc4nc(C(C)C)n23)c1	nt	-2	8	nt	nt	nt
C(=C\c1ccccc1)/CSc1nnc(-c2cnccn2)n1Cc1ccco1	56*	20	1	5	2	-7
O=C(CCN1CCCCC1)N1CCc2c([nH]c3ccccc23)[C@H]1c1cccnc1	nt	5	43*	nt	nt	nt
CCOC(=O)c1c(-c2ccccc2)csc1NC(=O)C1CCCO1 (stereo not given)	3	64*!	8	3	-2	0
Cc1cc2cccc(C)c2nc1SCC(=O)c1ccccc1	nt	69*	24	nt	nt	nt
COc1ccc(-c2c(C)nn3c(NCCCN4CCOCC4)cc(C)nc23)cc1	nt	-12	9	nt	nt	nt
Cc1cc2nnc(SCC(=O)NCc3ccccc3)n2c2ccccc12	nt	-12	9	nt	nt	nt
O=C(O)CSc1nc2ccccc2n1CC(=O)NC1CCCCC1	nt	15	10	nt	nt	nt
COC1=C(OC)C(=O)C(CCCCCCCCCCO)=C(C)C1=O	1	nt	22	nt	nt	6
Cn1cc(CN2CCN(c3ncccn3)CC2)c(-c2cccc(Cl)c2)n1	0	-4	5	4	2	9.6*
NC1=N[C@@H](c2ccc(Cl)cc2)N(c2ccc(S(N)(=O)=O)cc2)C(N)=N1	nt	0	47*	nt	nt	nt
Brc1ccc(-c2nc3ccccc3s2)s1	-1	-46	124*	1	-2	-2
N#C/C(=C\c1ccc([N+](=O)[O-])o1)c1nc2ccccc2[nH]1	29	-11	69*	15	1	-12
O=C1COc2ccc(S(=O)(=O)N3CCS(=O)(=O)CC3)cc2N1	nt	-24	8	nt	nt	nt
O=C1CCN(S(=O)(=O)c2ccccc2)CCN1CCOCc1ccc(F)cc1	70*	-8	8	nt	11	nt
COc1cc2c(cc1OC)CN(C(C)C(=O)N1CCc3ccccc31)CC2 (stereo not given)	nt	-52	5	47*	-7	19*
Cc1nc(SCC(N)=O)n[nH]1	nt	24	4	nt	nt	nt
CCc1cccc(C)c1NC(=O)CO/N=C(\N)CC(=O)NC1CCCCC1	-1	14	9	3	2	11*
